This passage reports Activity and Activity (umolequiv/umol) results from ChEMBL document CHEMBL3865830, “Multifunctional diamine AGE/ALE inhibitors with potential therapeutical properties against Alzheimer's disease” (Eur J Med Chem, 2016).

Series [1] can be described thus: Metal chelating activity of compound assessed as compound-Cu2+ complex formation at 0.1 mM after 10 mins in presence of CuSO4.5H2O by complexometric indicator murexide based UV-Vis spectrophotometric analysis. The format is physicochemical. The conditions noted are these: 100 µM. The method in brief:
(§1)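 Compound (0.02-2 mM) incubated with CuSO4 (120 µM) for 10 min at rt, in 10 mM hexamine/HCl with 10 mM KCl (pH 5.0), or in buffer/MeOH 75:25 for poorly soluble compounds. Murexide added, 1 min more. The A485/A520 ratio gives free Cu2+ from a CuSO4 calibration curve (0-125 µM). % chelation is taken by difference from the no-compound control; triplicates.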

Series [2] is described as follows: Reactive carbonyl species trapping activity of compound assessed as MGO adduct formation at 10 mM preincubated for 24 hrs with MGO measured after 0.25 hrs by LCMS analysis. The format is physicochemical. The conditions noted are these: 10000 µM.
Series [3] can be described thus: Reactive carbonyl species trapping activity of compound assessed as MGO adduct formation at 10 mM preincubated for 24 hrs with MGO measured after 15 mins by LCMS analysis. In kind it is physicochemical. The conditions noted are these: 0.25 h, 10000 µM.
Series [4] is described as follows: Reactive carbonyl species trapping activity of compound assessed as MGO adduct formation at 10 mM preincubated for 24 hrs with MGO measured after 24 hrs by LCMS analysis. In kind it is physicochemical. The note with it: 10000 µM.
Series [5] can be described thus: Metal chelating activity of compound assessed as compound-Cu2+ complex formation at 2 mM after 10 mins in presence of CuSO4.5H2O by complexometric indicator murexide based UV-Vis spectrophotometric analysis. The conditions noted are these: 2000 µM. The format is physicochemical. The gist of the method: as §1
A short description of series [6]: Reactive carbonyl species trapping activity of compound assessed as MDA adduct formation at 10 mM preincubated for 24 hrs with MDA measured after 1 hr by LCMS analysis. The format is physicochemical. The conditions noted are these: 10000 µM.
The nature of series [7]: Reactive carbonyl species trapping activity of compound assessed as MDA adduct formation at 10 mM preincubated for 24 hrs with MDA measured after 24 hrs by LCMS analysis. The format is physicochemical. The conditions noted are these: 10000 µM.
Series [8] is described as follows: Metal chelating activity of compound assessed as compound-Cu2+ complex formation at 200 uM after 10 mins in presence of CuSO4.5H2O by complexometric indicator murexide based UV-Vis spectrophotometric analysis. The format is physicochemical. The gist of the method:
as §1

Series [9] is described as follows: Metal chelating activity of compound assessed as compound-Cu2+ complex formation at 0.05 mM after 10 mins in presence of CuSO4.5H2O by complexometric indicator murexide based UV-Vis spectrophotometric analysis. The format is physicochemical. The note with it: 50 µM. The gist of the method:
as §1

Series [10] can be described thus: Metal chelating activity of compound assessed as compound-Cu2+ complex formation at 0.02 mM after 10 mins in presence of CuSO4.5H2O by complexometric indicator murexide based UV-Vis spectrophotometric analysis. The format is physicochemical. The conditions noted are these: 20 µM. The gist of the method:
as §1

Series [11] is described as follows: Reactive carbonyl species trapping activity of compound assessed as MDA adduct formation at 10 mM preincubated for 24 hrs with MDA measured after 5 hrs by LCMS analysis. The format is physicochemical. The conditions noted are these: 10000 µM.
Series [12] in a line: Metal chelating activity of compound assessed as compound-Cu2+ complex formation at 0.08 mM after 10 mins in presence of CuSO4.5H2O by complexometric indicator murexide based UV-Vis spectrophotometric analysis. In kind it is physicochemical. The conditions noted are these: 80 µM. The method in brief: as §1
The species entered for another series is Rattus norvegicus. In words: Cytotoxicity against rat […] PC12 cells assessed as reduction in cell viability at 10 to 100 uM after 24 hrs by WST8-based CCK8 assay. The format is toxicity. The conditions noted are these: pc-12, 24 h. The method in brief: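 PC12 Adh cells (rat pheochromocytoma-derived) grown in F-12K with 2.5% FBS, 15% horse serum and pen/strep at 37 °C, 5% CO2. Seeded at 5×10^3 cells/well; treated at 80% confluency with 10 or 100 µM for 24 h. 10% DMSO served as positive cytotoxicity control. CCK-8 added for 1 h at 37 °C, absorbance read at 450 nm. Viability given as % of untreated cells; at least three experiments in triplicate.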
A general note: Formazan colour is commonly taken as a measure of viable cells.

Series [13] is described as follows: Reactive carbonyl species trapping activity of compound assessed as MDA adduct formation at 10 mM preincubated for 24 hrs with MDA measured after 0.25 hrs by LCMS analysis. In kind it is physicochemical. The note with it: 10000 µM.
Series [14] is described as follows: Metal chelating activity of compound assessed as compound-Cu2+ complex formation at 0.5 mM after 10 mins in presence of CuSO4.5H2O by complexometric indicator murexide based UV-Vis spectrophotometric analysis. The format is physicochemical. The note with it: 500 µM. The method in brief: as §1
A short description of series [15]: Reactive carbonyl species trapping activity of compound assessed as MDA adduct formation at 10 mM preincubated for 24 hrs measured after 15 mins by LCMS analysis. The format is physicochemical. The conditions noted are these: 0.25 h, 10000 µM.
Series [16] in a line: Antioxidant activity assessed as inhibition of AAPH-induced peroxyl radical generation measured as trolox equivalent at 10 uM preincubated for 30 mins followed by AAPH addition measured evey 60 secs for 60 cycles by ORAC-FL assay. The note with it: in the assay text read “90 secs” for “60 secs”. In kind it is functional. The gist of the method: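 Fluorescein (12 nM) preincubated with compound (1-20 µM) or Trolox standard (1-50 µM) in D-PBS, at least 30 min at 37 °C. Reaction started with AAPH (30 mM). Fluorescence (ex 485/em 520 nm) read every 90 s for 60 cycles. Net AUC is converted to Trolox equivalents via the Trolox calibration line. Values are reported at 10 µM, from at least three independent experiments in triplicate.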

Series [17] can be described thus: Reactive carbonyl species trapping activity of compound assessed as MDA adduct formation at 10 mM preincubated for 24 hrs with MDA measured after 0.5 hrs by LCMS analysis. In kind it is physicochemical. The conditions noted are these: 10000 µM.
The nature of series [18]: Reactive carbonyl species trapping activity of compound assessed as MGO adduct formation at 10 mM preincubated for 24 hrs with MGO measured after 0.5 hrs by LCMS analysis. The format is physicochemical. The conditions noted are these: 10000 µM.
Series [19] in a line: Reactive carbonyl species trapping activity of compound assessed as MGO adduct formation at 10 mM preincubated for 24 hrs with MGO measured after 1 hr by LCMS analysis. In kind it is physicochemical. The note with it: 10000 µM.
The nature of series [20]: Reactive carbonyl species trapping activity of compound assessed as MGO adduct formation at 10 mM preincubated for 24 hrs with MGO measured after 5 hrs by LCMS analysis. The format is physicochemical. The note with it: 10000 µM.
Series [21] in a line: Metal chelating activity of compound assessed as compound-Cu2+ complex formation at 1 mM after 10 mins in presence of CuSO4.5H2O by complexometric indicator murexide based UV-Vis spectrophotometric analysis. The format is physicochemical. The note with it: 1000 µM. The gist of the method:
as §1

The next series has as its system PC-12. As to the kind of experiment: Neuroprotective activity against MGO-induced apoptosis in rat PC12 cells assessed as reduction DNA fragmentation at 100 uM preincubated for 1 hr followed by MGO addition after 24 hrs by ELISA. In kind it is functional, cell-based. The gist of the method: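 PC12 cells pretreated 1 h at 37 °C with compound (10 or 100 µM) in D-PBS, then exposed to MGO (2 mM) for 24 h. Lysates analysed by anti-histone/anti-DNA-peroxidase ELISA for cytoplasmic mono- and oligonucleosomes, with ABTS read-out at 405 nm. Cells without MGO were the control; MGO alone was the apoptosis standard.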
For orientation: ELISA stands for enzyme-linked immunosorbent assay.

Each structure is given as a SMILES string. Calls of active or inactive are those of the source. No cut-off for these calls is given here.

As for `Cc1c(O)c(=O)ccn1CCCNC(=O)CCC(N)CN.Cl.Cl` (centres undefined), the Activity in [1] turned out to be 40.91%; in series [2], 95%; in [3], 95%; in series [4] it was 100%; in series [5], 95.45%; in series [6] it was 92%. The Activity in series [7] came to 99%; in [8], 66.7%; in series [9], 24.69%; in [10], 11.03%; in [11], 95%; in series [12], 35.1%. Also, the Activity entry is “Non-Toxic” in the series listed under Rattus norvegicus; 76% in series [13]; 88.46% in series [14]; 76% in [15]; 82% in series [17]; 98% in series [18]. The Activity in [19] was 100%; in series [20], 100%; in [21] it was 93.45%. The Activity (umolequiv/umol) in [16] is 1.01.

As to `Cl.Cl.NCC(N)CCC(=O)NCCCn1cccc(O)c1=O` (centres undefined), the Activity in [1] is reported as 42.39%; in [2] it was 97%; in series [3], 97%; in series [4], 98%; in [5], 74.74%; in series [6] it was 81%. In addition, the Activity in [7] was determined as 93%; in [8], 55.83%; in [9], 20.77%; in series [10], 11.11%; in series [11], 85%; in series [12] it was 37.47%. The Activity result in the series listed under Rattus norvegicus was “Non-Toxic”; in series [13], 74%; in [14], 71.22%; in series [17], 75%; in series [18], 98%; in [19], 97%. Further, the Activity is listed as 100% in series [20] and 74.89% in series [21]. In addition, the outcome in the series on PC-12 was Active. The Activity (umolequiv/umol) in series [16] was found to be 1.96.
